This is an account of results in ChEMBL document CHEMBL5316332 (J Med Chem, 2023).

A word on the ΔTm: it is the shift of the melting midpoint relative to a reference. What is called pKi is the negative decadic logarithm of the Ki, by convention in mol/L. For orientation: pIC50 means −log10 of the IC50, conventionally taken in molar units. Low readings indicate a high IC50, high ones a low IC50.

Experiment [1] concerns the target T1, Bone morphogenetic protein receptor type-2 (Homo sapiens) (UniProt Q13873).
T1 sequence (whole entry): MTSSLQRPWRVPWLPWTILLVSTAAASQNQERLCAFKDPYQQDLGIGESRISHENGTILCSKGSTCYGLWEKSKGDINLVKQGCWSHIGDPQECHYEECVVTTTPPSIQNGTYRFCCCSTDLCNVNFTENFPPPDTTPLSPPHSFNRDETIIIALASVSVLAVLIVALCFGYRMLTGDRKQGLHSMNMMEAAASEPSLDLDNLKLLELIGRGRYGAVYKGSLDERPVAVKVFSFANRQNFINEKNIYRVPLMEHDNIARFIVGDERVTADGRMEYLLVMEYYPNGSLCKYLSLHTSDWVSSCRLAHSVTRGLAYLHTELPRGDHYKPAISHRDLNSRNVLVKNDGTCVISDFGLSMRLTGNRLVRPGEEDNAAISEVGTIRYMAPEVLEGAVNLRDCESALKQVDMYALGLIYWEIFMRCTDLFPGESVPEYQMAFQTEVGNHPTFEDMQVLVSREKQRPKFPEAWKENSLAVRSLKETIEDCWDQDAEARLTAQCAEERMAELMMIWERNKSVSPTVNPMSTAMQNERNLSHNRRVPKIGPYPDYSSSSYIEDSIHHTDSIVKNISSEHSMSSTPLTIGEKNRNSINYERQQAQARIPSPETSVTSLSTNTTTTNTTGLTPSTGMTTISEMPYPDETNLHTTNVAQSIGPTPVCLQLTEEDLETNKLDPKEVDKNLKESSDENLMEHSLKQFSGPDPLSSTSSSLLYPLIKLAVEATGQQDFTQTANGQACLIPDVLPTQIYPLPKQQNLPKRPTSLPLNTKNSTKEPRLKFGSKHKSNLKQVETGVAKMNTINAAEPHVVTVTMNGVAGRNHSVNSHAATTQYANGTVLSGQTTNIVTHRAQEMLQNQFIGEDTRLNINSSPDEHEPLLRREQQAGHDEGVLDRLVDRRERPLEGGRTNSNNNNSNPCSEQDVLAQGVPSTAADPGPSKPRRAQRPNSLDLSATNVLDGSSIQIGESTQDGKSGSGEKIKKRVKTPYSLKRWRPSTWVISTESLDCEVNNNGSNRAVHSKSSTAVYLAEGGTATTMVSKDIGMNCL
Put plainly: Binding affinity to recombinant C-terminal 6His-tagged human BMPR2 (188 to 517 residues) expressed in Escherichia coli Rosetta assessed as change in melting temperature at 50 uM by SYPRO Orange dye based thermal shift assay. In short, it runs like this:
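BMPR2 kinase domain-His (purified by IMAC, anion exchange and size exclusion) at 1 μg per 10 μL reaction in 50 mM Tris–HCl pH 7.5, 150 mM NaCl with SYPRO Orange 5×. Compound at 50 μM. Scanned 20 to 95 °C with fluorescence read every 10 s. Tm from the melt curve; averages of three technical replicates.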

Experiment [2] addresses T2, Bone morphogenetic protein receptor type-2 (Homo sapiens, UniProt Q13873).
T2 sequence (Q13873 whole entry): T1 sequence (whole entry)
Kind of experiment: Inhibition of recombinant C-terminal 6His-tagged human BMPR2 (188 to 517 residues) expressed in Escherichia coli Rosetta assessed as apparent inhibition constant using ATP as substrate incubated for 30 mins by Morrison plot analysis. The following applies: read-out: Ki(app). Summed up: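 Purified His-tagged BMPR2 kinase domain with no peptide substrate (intrinsic ATPase). 10 μM ATP, 0.02% Tween-20, kinase buffer, 50 μL, enzyme level optimized for initial-velocity conditions. 30 min at 30 °C. Leftover ATP read by Kinase-Glo luminescence, with no-kinase controls. Kiapp from a modified Morrison equation fitted to normalized fractional activity, assuming no specific inhibition mode.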

Another experiment concerns the target T3, TGF-beta receptor type-1 (Homo sapiens, UniProt P36897).
T3 sequence (P36897 whole entry): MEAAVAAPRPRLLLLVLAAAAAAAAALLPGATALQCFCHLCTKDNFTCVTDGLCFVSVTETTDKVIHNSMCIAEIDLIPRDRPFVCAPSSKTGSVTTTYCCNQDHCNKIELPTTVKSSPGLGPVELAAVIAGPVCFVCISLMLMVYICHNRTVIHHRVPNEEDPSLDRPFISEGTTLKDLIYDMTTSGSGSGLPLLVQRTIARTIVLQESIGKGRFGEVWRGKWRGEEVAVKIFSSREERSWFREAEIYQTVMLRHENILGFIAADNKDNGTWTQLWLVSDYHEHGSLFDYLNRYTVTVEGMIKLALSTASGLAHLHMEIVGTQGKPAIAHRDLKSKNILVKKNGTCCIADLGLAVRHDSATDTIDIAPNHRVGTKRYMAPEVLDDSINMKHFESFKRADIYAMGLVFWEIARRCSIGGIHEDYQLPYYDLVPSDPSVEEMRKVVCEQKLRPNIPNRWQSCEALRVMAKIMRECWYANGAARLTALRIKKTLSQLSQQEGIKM
Kind of experiment: (§1) Inhibition of TGFBR1 (unknown origin) by LanthaScreen TR-FRET assay. In short, it runs like this:
(§2)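 Outsourced SelectScreen profiling using a LanthaScreen TR-FRET binding format, in which a tight-binding tracer is displaced from the kinase.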
(Time-resolved FRET reads energy transfer from a long-lived donor to a nearby acceptor.)

For experiment [3], the target named is Activin receptor type-1-like (Homo sapiens, UniProt P37023). Put plainly: Inhibition of ACVRL1 (unknown origin) by LanthaScreen TR-FRET assay. Summed up: as §2
In experiment [4] the target is Bone morphogenetic protein receptor type-1B (Homo sapiens, UniProt O00238). Kind of experiment: Inhibition of BMPR1B (unknown origin) by LanthaScreen TR-FRET assay. Summed up:
as §2

The test system of experiment [5] is HEK293T. Kind of experiment: Inhibition of BMP signalling pathway in BMP2-stimulated human HEK293T cells assessed as decrease in SMAD5 phosphorylation at 25 uM preincubated for 30 mins followed by BMP2 stimulation and measured after 15 mins by Western blot analysis. The following applies: time 45.0 min. The class given is cell-based. Summed up:
(§3)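 HEK293T cells, 3 × 10^5 per well, starved overnight in DMEM with 2 mM glycine and 2% heat-inactivated FBS. Pretreated 30 min with inhibitor, then 5 ng/mL BMP2 for 15 min. Lysed in M-PER with protease inhibitors. Western blot for pSMAD1/5, SMAD1, SMAD5 and GAPDH, quantified by densitometry.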

Experiment [6] deals with HEK293T. Put plainly: Inhibition of BMP signalling pathway in BMP2-stimulated human HEK293T cells assessed as decrease in SMAD1 phosphorylation at 25 uM preincubated for 30 mins followed by BMP2 stimulation and measured after 15 mins by Western blot analysis. The note with it: time 45.0 min. The class given is cell-based. Summed up:
as §3

The target of experiment [7] is T4, TGF-beta receptor type-1 (Homo sapiens) (UniProt P36897).
T4 sequence (whole entry): T3 sequence (P36897 whole entry)
Described as §1. In short, it runs like this:
as §2

Experiment [8] concerns HUVEC. Kind of experiment: Inhibition of BMP signalling pathway in BMP9-stimulated human HUVEC cells assessed as decrease in SMAD5 phosphorylation at 25 uM preincubated for 30 mins followed by BMP2 stimulation and measured after 15 mins by Western blot analysis. It counts as cell-based. The note with it: time 45.0 min. Summed up: (§4)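 HUVECs, about 3 × 10^5 per well, starved overnight in Kaighn's F-12 with 0.5% FBS and 30 μg/mL endothelial cell growth supplement. Pretreated 30 min with inhibitor, then stimulated with 0.5 ng/mL BMP9. Lysed in M-PER with protease and phosphatase inhibitors. Western blot for pSMAD1/5, SMAD1 and SMAD5, quantified by densitometry.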
For orientation: Immunoblotting shows a protein as a band on a membrane.

In experiment [9] the test system is HUVEC. Put plainly: Inhibition of BMP signalling pathway in BMP9-stimulated human HUVEC cells assessed as decrease in SMAD1 phosphorylation at 25 uM preincubated for 30 mins followed by BMP2 stimulation and measured after 15 mins by Western blot analysis. The class given is cell-based. The following applies: time 45.0 min. Summed up:
as §4

pIC50, pKi: −log10 of the molar value. The source made the active and inactive calls. No cut-off for these calls is given here.

Chain of Bone morphogenetic protein receptor type-1B (O00238 whole entry): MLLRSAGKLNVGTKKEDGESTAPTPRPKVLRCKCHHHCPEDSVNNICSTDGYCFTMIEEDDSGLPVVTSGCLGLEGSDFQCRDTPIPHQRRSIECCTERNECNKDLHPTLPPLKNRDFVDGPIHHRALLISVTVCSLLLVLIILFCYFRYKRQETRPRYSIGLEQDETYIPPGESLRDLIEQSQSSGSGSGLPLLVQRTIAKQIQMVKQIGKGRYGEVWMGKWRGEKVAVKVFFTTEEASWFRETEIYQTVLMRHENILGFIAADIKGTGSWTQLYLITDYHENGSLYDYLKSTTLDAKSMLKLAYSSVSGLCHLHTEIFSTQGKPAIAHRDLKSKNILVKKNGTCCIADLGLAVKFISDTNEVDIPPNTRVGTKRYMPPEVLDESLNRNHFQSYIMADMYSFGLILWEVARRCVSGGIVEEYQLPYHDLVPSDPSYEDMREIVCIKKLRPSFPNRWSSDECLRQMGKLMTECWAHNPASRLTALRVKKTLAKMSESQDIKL
Chain of Activin receptor type-1-like (P37023 whole entry): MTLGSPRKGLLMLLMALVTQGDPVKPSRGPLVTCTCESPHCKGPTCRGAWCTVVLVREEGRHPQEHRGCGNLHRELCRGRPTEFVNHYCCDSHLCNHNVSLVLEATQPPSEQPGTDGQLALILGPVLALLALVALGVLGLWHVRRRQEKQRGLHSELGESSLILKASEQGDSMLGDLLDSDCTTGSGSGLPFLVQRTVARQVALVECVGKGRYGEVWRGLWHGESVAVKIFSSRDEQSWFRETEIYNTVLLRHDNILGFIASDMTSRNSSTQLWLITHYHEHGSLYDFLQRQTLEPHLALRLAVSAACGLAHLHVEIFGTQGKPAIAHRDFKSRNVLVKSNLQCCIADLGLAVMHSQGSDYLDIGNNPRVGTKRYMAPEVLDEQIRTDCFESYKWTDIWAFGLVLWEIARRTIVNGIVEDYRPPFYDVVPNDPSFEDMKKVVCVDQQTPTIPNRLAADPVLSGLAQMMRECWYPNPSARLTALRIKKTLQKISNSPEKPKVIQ

For the compound `CNC(=O)[C@@H]1CC[C@@H](n2c(-c3ccc4cnccc4c3)nc3ccc(C(=O)NCc4cccc(C(N)=O)c4)cc32)C1`, in [1], the ΔTm stood at 15.7 °C. Moreover, the pKi in experiment [2] is 8.21. For the same compound, the pIC50 against TGF-beta receptor type-1 was less than 6.00; in experiment [3], 6.57; in experiment [4], less than 6.00.

In the case of `COc1cnc(Nc2cccc(S(N)(=O)=O)c2)nc1N1CCN(c2ccccc2)C(=O)C1`, the inhibition entry in the experiment on HEK293T [5], with HEK293T [6], with HUVEC [8] and with HUVEC [9] was “Active” in each case. The pKi in experiment [2] was 8.15. Besides, the inhibition result in experiment [7] and in experiment [4] was “inactive” in each case.

Regarding `CNC(=O)CCc1ccc(C(=O)NCc2cccc(N3CCN(c4nc(Nc5cccc(S(N)(=O)=O)c5)ncc4OC)CC3)c2)cc1`, in experiment [1], the ΔTm was determined as 13.9 °C. Besides, the pKi in [2] is 7.69. Moreover, the inhibition entry in experiment [7] and in experiment [4] was “inactive” in each case.

Consider `NC(=O)c1cccc(CNC(=O)c2ccc3nc(-c4ccc5cnccc5c4)n(C4CCCC4)c3c2)c1`, for which the inhibition result in the experiment with HEK293T [5], in the experiment on HEK293T [6], with HUVEC [8] and in the experiment on HUVEC [9] was “Active” throughout. Moreover, the pKi in experiment [2] is 8.10. In addition, the pIC50 at TGF-beta receptor type-1 is less than 6.00; in experiment [3], 6.88; in [4], less than 6.00.
